In publication PMC3806331 (Journal of natural products, 2013):
Read-outs that look alike come from different tables or passages of the source.

Assays:
[1] = tested on: HT-29 human colon cancer cell line; assay: SRB cytotoxicity assay, HT-29; assay type: cell-based; conditions: HT-29, 72 h, read-out: IC50 HT-29 72 h
[2] = tested on: Raji human Burkitt's lymphoma cells; assay: MTS growth inhibition assay, Raji cells; assay type: cell-based
[3] = tested on: quinone reductase in Hepa 1c1c7 murine hepatoma cell line; assay: Quinone reductase induction assay; assay type: cell-based; conditions: Mus musculus, Hepa-1c1c7, read-out: CD (concentration required to double quinone reductase activity), Hepa 1c1c7 cells; average ± SD, three independent experiments
[4] = tested on: HT-29 human colon cancer cells; assay: In vivo hollow fiber assay, HT-29; conditions: HT-29 in hollow fibers in mice, any dose, ip once daily
How it was run: (§1)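 HT-29 cells (1 × 10^6 per mL), alongside other human cancer lines, grown in hollow fibers implanted ip and sc in immunodeficient female NCr nu/nu mice. Test compound given by ip injection once daily: first run at 5, 10, 15, 30 mg/kg in 30% cyclodextrin; repeat run at 0.5, 1, 2 mg/kg. Positive controls: bortezomib 1 mg/kg ip (first run); paclitaxel 5 mg/kg ip (repeat run).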

[5] = tested on: immunodeficient female NCr nu/nu mice; assay: Toxicity to mice in the hollow fiber assay; assay type: in vivo
How it was run: as §1

[6] = tested on: 697 human acute lymphoblastic leukemia cells; assay: MTS growth inhibition assay, 697 cells; assay type: cell-based; conditions: read-out: IC50 values in 697 cells (range)

Row | Structure (SMILES) | IC50 [1] [µM] | IC50 ([2]; 48 h, read-out: IC50 Raji 48 h) [µM] | IC50 ([2]; 72 h, read-out: IC50 Raji 72 h) [µM] | EC (2-fold induction) [3] [µM] | net reduction of relative percent cell growth [4] | toxicity to mice ([5]; ip 0.5, 1 and 2 mg/kg once daily) | lethality to mice ([5]; ip 5, 10, 15 and 30 mg/kg once daily) | IC50 [6] [µM]
1 | COc1ccc2c(c1C1=COC(C)(C)C1=O)O[C@H](c1ccccc1)CC2=O [Compound 3, (2S)-2,3-dihydrotephroglabrin] | > 10 | > 10 | > 10 | < 10 | – | – | – | –
2 | C=C(C)[C@H]1Cc2c(ccc3c2O[C@@H]2COc4cc(OC)c(OC)cc4[C@]2(O)C3=O)O1 [Compound 7, cis-(6aβ,12aβ)-hydroxyrotenone] | – | – | – | – | No effect | no noticeable toxicity | lethal | –
3 | COc1ccc2c(c1/C=C/C(C)(C)O)O[C@H](c1ccccc1)CC2=O [Compound 4, (2S)-2,3-dihydrotephroapollin C] | > 10 | > 10 | > 10 | – | – | – | – | –
4 | COc1cc2c(cc1OC)[C@]1(O)C(=O)c3ccc4c(c3O[C@@H]1CO2)C=CC(C)(C)O4 [Compound 9, tephrosin] | – | – | – | – | – | – | – | 5.4 to 9
5 | COc1cc2c(c(O)c1C(=O)/C=C/c1ccccc1)[C@H]1[C@@H](O2)OC(C)(C)[C@@H]1OC(C)=O [Compound 10, (+)-tephropurpurin] | > 10 | > 10 | > 10 | – | – | – | – | –
6 | CC1(C)O[C@@H]2Oc3ccc(C(=O)/C=C/c4ccccc4)c(O)c3[C@@H]2[C@H]1O [Compound 11, (+)-tephrosone] | > 10 | > 10 | > 10 | – | – | – | – | –
7 | COc1ccc2c(c1/C=C/C(C)(C)OC)O[C@H](c1ccccc1)CC2=O [Compound 6, (2S)-7-methoxy-8-(3-methoxy-3-methyl-but-1-enyl)flavanone] | > 10 | > 10 | > 10 | < 10 | – | – | – | –
